The results in this text go back to ChEMBL document CHEMBL1122642, “Biomimetic approach to potential benzodiazepine receptor agonists and antagonists” (J Med Chem, 1984).

pKd, pKi: −log10 of the molar value.

The first assay is filed under the species Rattus norvegicus. Kind of assay: In vitro inhibition of [3H]diazepam binding to GABA-A benzodiazepine receptor of rat cerebral cortical membranes at 50 uM. The class given is cell membranes. To be noted: Membrane.
Turning to `COC(=O)C1Cc2c3n(c4ccccc24)C(=O)CCC3N1Cc1ccccc1` (configuration not stated), the Inhibition was determined as 17%.

A further assay has as its target GABA-A receptor; anion channel. Kind of assay: In vitro inhibition of [3H]diazepam binding to rat cerebral cortical membrane benzodiazepine receptors.
Conditions: not given
In outline: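 Thrice-washed rat cerebral cortex membranes in 50 mM Tris-HCl pH 7.4 (0.5–0.6 mg/mL protein), incubated 30 min at 4 °C with 2 nM [3H]diazepam plus test compound. Stopped with ice-cold Tris, then GF/B filtration and scintillation counting. Nonspecific binding with 3 μM unlabeled diazepam or clonazepam.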
In turn, `COC(=O)C1Cc2[nH]cnc2C(c2ccccc2)N1` (trans isomer) showed a pKi of under 4.30.

The compound `COC(=O)c1cc2[nH]cnc2c(-c2ccccc2)n1` gave a pKi of 5.00.

`O=C1CCC2c3c(c4ccccc4n31)CCN2Cc1ccccc1` (configuration not stated) had a pKi of 4.95. The pKi values of the last two compounds are within 0.2 log units of each other.

In the case of `COC(=O)c1cc2c3ccccc3n3c(=O)ccc(n1)c23`, the negative-log Ki (pKi) is 7.00.

On to `COC(=O)C1Cc2[nH]cnc2C(c2c(CO)cnc(C)c2O)N1` (configuration not stated), for which the pKi was under 4.30.

`COC(=O)c1cc2cc(OC)c(OC)cc2cn1` showed a pKi of 5.00.

`CCOC(=O)c1cc2c(cn1)[nH]c1ccccc12`: the negative logarithm of the Ki (pKi) was 9.00.

`O=C(O)C1Cc2[nH]cnc2CN1` (configuration not stated) gave a pKi of under 4.30.

`CC(=O)OCc1cc2c3ccccc3nc-2c[nH]1` gave a pKi of 3.12.

`OCc1cc2c3ccccc3nc-2c[nH]1` gave a pKi of 5.83.

Turning to `COC(=O)c1cc2c(cn1)[nH]c1ccccc12` [BETA-CCM], the pKi was 9.00. This pKi lies 3.17 log units higher than the previous one.

Regarding `O=c1ccc2nccc3c4ccccc4n1c23` [CANTHIN-6-ONE], the negative logarithm of the Ki (pKi) is 5.00.

`COC(=O)C1Cc2cc(OC)c(OC)cc2CN1` (configuration not stated) gave a pKi of 4.49.

Compound `COC(=O)C1Cc2ccccc2CN1` (configuration not stated) had a pKi of under 4.30.

In turn, `O=C(O)C1Cc2[nH]cnc2C(c2ccccc2)N1` (cis isomer) showed a pKi of under 4.30.

With `Cc1ncc(CO)c(C2NCCc3ncn(C)c32)c1O` (configuration not stated), the negative-log Ki (pKi) was under 4.30.

`NC(=O)c1cc2c3ccccc3nc-2c[nH]1` had a negative-log Ki (pKi) of 7.17.

In the case of `CC(=O)c1cc2c3ccccc3nc-2c[nH]1`, the pKi is 7.24.

The compound `O=C(O)C1Cc2cc(O)c(O)cc2CN1` (configuration not stated) had a pKi of under 4.30.

Compound `COC(=O)c1cc2[nH]cnc2cn1` had a pKi of under 4.30.

Molecular target in another assay: not listed separately
Kind of assay: In vitro binding to GABA-A benzodiazepine receptor of rat cerebral cortical membranes.
Conditions: not given
The method in brief: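 Rat cerebral cortex homogenised in Tris-HCl (50 mM, pH 7.4), washed three times by centrifugation at 20000g, 4 °C, and resuspended at 0.5–0.6 mg protein/mL. Incubated with 2 nM [3H]diazepam, 30 min, 4 °C. Stopped with ice-cold buffer, GF/B filtered, scintillation counted. Nonspecific binding with 3 μM unlabelled diazepam or clonazepam. […] Mean of two experiments.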
`CN1C(=O)CN=C(c2ccccc2)c2cc(Cl)ccc21` [DIAZEPAM] gave a pKd of 5.25.

As usually defined, the Inhibition is the percentage by which the read-out fell short of the control. A higher Inhibition goes with a strong effect. By pKi is commonly meant the negative decadic logarithm of the Ki, by convention in mol/L. In general, pKd refers to −log10 of the Kd, conventionally taken in molar units. Low values mean a large Kd, high ones a small Kd.
